In ChEMBL document CHEMBL1122852, “Imidazo[1,5-d][1,2,4]triazines as potential antiasthma agents” (J Med Chem, 1985):
Activity calls are given as the source filed them. No cut-off for these calls is given here.

What was measured:
[1] = species: Homo sapiens; test: Inhibitory activity against histamine release from antigen-challenged, sensitized human basophils; Fluorescent compound, obscuring the histamine assay; assay type: functional
Summary of the method: (§1)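 Histamine release was induced by antigen challenge of sensitized human basophils in vitro. Compounds were first screened at a single concentration. Those reducing release by more than 50% went on to concentration-response testing to estimate IC50. Values are given with standard error and number of experiments.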

[2] = species: Homo sapiens; test: Inhibitory activity against histamine release from antigen-challenged, sensitized human basophils; assay type: functional; conditions: Homo sapiens; summary of the method: as §1
[3] = species: Mus musculus; test: Effective dose in mouse PCA test; assay type: functional
Summary of the method: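 Female CFW mice were passively sensitized with 50 µL of diluted homologous IgE-containing serum iv. Two days later compound was given po, 1 h before iv ovalbumin antigen plus Evans Blue dye. Mice were killed after 20 min, and each lesion area was scored as the product of two normal diameters.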

[4] = test system: Cavia porcellus; test: Compound was evaluated in the guinea pig anaphylaxis test for in vivo activity; Inactive, treated 12/19, control 16/20; assay type: functional, organism-based

Row | SMILES | IC50 [2] [µM] | further results
1 | Cc1nnc(O)n2c(C)nc(C)c12 |  | IC50 [1]: Fluoroescent compound, obscuring the histamine assay
2 | CCCc1nc(C)c2c(CC)nnc(O)n12 | 15.6 | ED50 [3]: 146 mg/kg
3 | Cn1c(=O)c2[nH]cnc2n(C)c1=O |  | Activity [4]: inactive
4 | Cn1c(=O)c2nc[nH]c2n(C)c1=O.O [THEOPHYLLINE] | 335 | ED50 [3]: 140 mg/kg
5 | Cc1nc(C(C)C)n2c(O)nncc12 | > 48 | 
6 | Cc1nc(CC(C)(C)C)n2c(O)nncc12 | > 48 | 
7 | CC(C)CCSc1nncc2cncn12 | 9 | 
8 | CCCc1ncc2c(C)nnc(O)n12 | > 48 | 
9 | CC(C)(C)c1ncc2cnnc(O)n12 | > 48 | 
10 | Cc1nc(-c2ccccc2)n2c(S)nncc12 | > 48 | 
11 | CCCCCCCCCCCCCCCCCc1ncc2cnnc(S)n12 | > 48 | 
12 | CCCc1nc(C)c2cnnc(NCCN(C)C)n12 | > 48 | 
13 | CCCc1nc(C)c2c(C(C)C)nnc(S)n12 | > 48 | 
14 | C=CCn1ncc2c(C)nc(CCC)n2c1=O | 40 | 
15 | C=CCn1nc(CCC)c2c(C)nc(CCC)n2c1=O | 29 | 
16 | COCc1ncc2cnnc(NCCN(C)C)n12 | > 48 | 
17 | Cc1nc(-c2ccccc2)n2c(O)nncc12 | > 48 | 
18 | CCCc1nnc(O)n2c(CCC)nc(C)c12 | 16 | ED50 [3]: 114 mg/kg
19 | CCCc1nc(C)c2c(C)nnc(S)n12 | 45 | 
20 | Oc1nncc2c(Br)nc(Cc3ccccc3)n12 | > 48 | 
21 | C=CCn1ncc2c(C)nc(CCC)n2c1=S | > 48 | 
22 | CCCc1nc(C)c2c(C)nn(CC(=O)c3ccccc3)c(=O)n12 | > 48 | 
23 | C=CCn1ncc2c(C)ncn2c1=O | > 48 | 
24 | CCCc1nc(C)c2c(C)nnc(O)n12 | 14 | ED50 [3]: 109 mg/kg
25 | Sc1nncc2cncn12 | > 48 | 
26 | CCc1nc(C)c2cnn(CC)c(=O)n12 | 75.6 | 
27 | CCCc1nc(C)c2cnn(CC)c(=O)n12 | > 48 | 
28 | CCCc1nnc(SC)n2c(CCC)nc(C)c12 | > 48 | 
